Experimental data: PMC4561207 (Child's nervous system : ChNS : official journal of the …, 2015)

Experiment: Adverse events regardless of attribution
Assay type: in vivo, human
How it was run: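 Children with recurrent/refractory CNS tumours took oral drug once daily, continuously, in 28-day cycles. Dosing was stratified by EIACD use, with start/escalation levels 20–40 mg/m² (no EIACD) or 15–32 mg/m² (EIACD). Monitoring included weekly exam, serum chemistries, CBC and urine protein for 8 weeks, and TSH before each cycle. Events other than hypertension were graded by CTCAE v3, later v4.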

For COc1cc2c(Oc3ccc4[nH]c(C)cc4c3F)ncnc2cc1OCCCN1CCCC1 [cediranib, Cediranib], the “Abdominal pain, events (patients)” value (grade 1 AE) was 5(5), the “Acidosis, events (patients)” value (grade 1 AE) was 7(5) and the “Alanine aminotransferase increased, events (patients)” value (from here on “Alanine aminotransferase increased”) (grade 1 AE) was 44(25). For the same compound, the “Alkaline phosphatase increased, events (patients)” value (grade 1 AE) was 4(3), the “Anal mucositis, events (patients)” value (grade 1 AE) was 1(1) and the “Anal pain, events (patients)” value (grade 1 AE) was 1(1). The “Anemia, events (patients)” value (grade 1 AE) was 4(4), the “Anorexia, events (patients)” value (grade 1 AE) was 9(9) and the “Aspartate aminotransferase increased, events (patients)” value (grade 1 AE) was 38(20). For the same compound, the “Back pain, events (patients)” value (grade 1 AE) was 4(3), the “Blood bilirubin increased, events (patients)” value (grade 1 AE) was 17(10) and the “Bone pain, events (patients)” value (grade 1 AE) was 1(1). For the same compound, the “Cardiac troponin I increased, events (patients)” value (grade 1 AE) was 1(1), the “Chest wall pain, events (patients)” value (grade 1 AE) was 1(1) and the “Cholesterol high, events (patients)” value (grade 1 AE) was 1(1). For the same compound, the “Chronic kidney disease, events (patients)” value (grade 1 AE) was 1(1), the “Constipation, events (patients)” value (grade 1 AE) was 7(4) and the “Cough, events (patients)” value (grade 1 AE) was 4(4). The “Creatinine increased, events (patients)” value (grade 1 AE) was 3(2), the “Dehydration, events (patients)” value (grade 1 AE) was 2(2) and the “Depression, events (patients)” value (grade 1 AE) was 3(3). The “Diarrhea, events (patients)” value (grade 1 AE) was 44(30), the “Dizziness, events (patients)” value (grade 1 AE) was 3(3) and the “Dry mouth, events (patients)” value (grade 1 AE) was 1(1). For the same compound, the “Dry skin, events (patients)” value (grade 1 AE) was 1(1), the “Dyspepsia, events (patients)” value (grade 1 AE) was 3(3) and the “Edema face, events (patients)” value (grade 1 AE) was 1(1). For the same compound, the “Edema limbs, events (patients)” value (grade 1 AE) was 2(2), the “Endocrine disorders - Other, specify, events (patients)” value (grade 1 AE) was 1(1) and the “Epistaxis, events (patients)” value (grade 1 AE) was 6(5). For the same compound, the “Eye disorders - Other, specify, events (patients)” value (grade 1 AE) was 1(1), the “Fatigue, events (patients)” value (grade 1 AE) was 11(10) and the “Fecal incontinence, events (patients)” value (grade 1 AE) was 2(2). The “Fever, events (patients)” value (grade 1 AE) was 2(2), the “GGT increased, events (patients)” value (grade 1 AE) was 1(1) and the “Gastritis, events (patients)” value (grade 1 AE) was 2(2). For the same compound, the “Gastrointestinal disorders - Other, specify, events (patients)” value (grade 1 AE) was 1(1), the “Headache, events (patients)” value (grade 1 AE) was 21(12) and the “Hematuria, events (patients)” value (grade 1 AE) was 5(3). For the same compound, the “Hemoglobin increased, events (patients)” value (grade 1 AE) was 11(6), the “Hoarseness, events (patients)” value (grade 1 AE) was 1(1) and the “Hypercalcemia, events (patients)” value (grade 1 AE) was 6(3). For the same compound, the “Hyperglycemia, events (patients)” value (grade 1 AE) was 19(14), the “Hyperkalemia, events (patients)” value (grade 1 AE) was 3(3) and the “Hypermagnesemia, events (patients)” value (grade 1 AE) was 14(9). The “Hypernatremia, events (patients)” value (grade 1 AE) was 8(5), the “Hypertension, events (patients)” value (grade 1 AE) was 21(14) and the “Hyperthyroidism, events (patients)” value (grade 1 AE) was 2(2). For the same compound, the “Hypoalbuminemia, events (patients)” value (grade 1 AE) was 25(16), the “Hypocalcemia, events (patients)” value (grade 1 AE) was 23(14) and the “Hypoglycemia, events (patients)” value (grade 1 AE) was 5(5). For the same compound, the “Hypokalemia, events (patients)” value (grade 1 AE) was 20(16), the “Hypomagnesemia, events (patients)” value (grade 1 AE) was 8(6) and the “Hyponatremia, events (patients)” value (grade 1 AE) was 23(12). For the same compound, the “Hypophosphatemia, events (patients)” value (grade 1 AE) was 15(12), the “Hypothyroidism, events (patients)” value (grade 1 AE) was 10(10) and the “INR increased, events (patients)” value (grade 1 AE) was 1(1). The “Investigations - Other, specify, events (patients)” value (grade 1 AE) was 2(2), the “Joint effusion, events (patients)” value (grade 1 AE) was 1(1) and the “Leukoencephalopathy, events (patients)” value (grade 1 AE) was 1(1). The “Lymphocyte count decreased, events (patients)” value (grade 1 AE) was 13(10), the “Malaise, events (patients)” value (grade 1 AE) was 3(1) and the “Mucositis oral, events (patients)” value (grade 1 AE) was 1(1). For the same compound, the “Myalgia, events (patients)” value (grade 1 AE) was 1(1), the “Nausea, events (patients)” value (grade 1 AE) was 18(13) and the “Nervous system disorders - Other, specify, events (patients)” value (grade 1 AE) was 2(2). For the same compound, the “Neutrophil count decreased, events (patients)” value (grade 1 AE) was 13(8), the “Non-cardiac chest pain, events (patients)” value (grade 1 AE) was 2(2) and the “Oral pain, events (patients)” value (grade 1 AE) was 2(2). The “Pain in extremity, events (patients)” value (grade 1 AE) was 6(5), the “Pain, events (patients)” value (grade 1 AE) was 3(3) and the “Palmar-plantar erythrodysesthesia syndrome, events (patients)” value (grade 1 AE) was 4(4). The “Platelet count decreased, events (patients)” value (grade 1 AE) was 23(17), the “Proteinuria, events (patients)” value (grade 1 AE) was 22(14) and the “Rash acneiform, events (patients)” value (grade 1 AE) was 2(2). For the same compound, the “Rash maculo-papular, events (patients)” value (grade 1 AE) was 6(5), the “Rectal pain, events (patients)” value (grade 1 AE) was 1(1) and the “Renal and urinary disorders - Other, specify, events (patients)” value (grade 1 AE) was 1(1). The “Respiratory, thoracic and mediastinal disorders - Other, specify, events (patients)” value (grade 1 AE) was 1(1), the “Serum amylase increased, events (patients)” value (grade 1 AE) was 1(1) and the “Skin and subcutaneous tissue disorders - Other, specify, events (patients)” value (grade 1 AE) was 1(1). For the same compound, the “Stomach pain, events (patients)” value (grade 1 AE) was 3(3), the “Urinary frequency, events (patients)” value (grade 1 AE) was 2(2) and the “Urinary retention, events (patients)” value (grade 1 AE) was 2(2). For the same compound, the “Vascular disorders - Other, specify, events (patients)” value (grade 1 AE) was 2(2), the “Voice alteration, events (patients)” value (grade 1 AE) was 2(2) and the “Vomiting, events (patients)” value (grade 1 AE) was 33(19). The “Weight loss, events (patients)” value (grade 1 AE) was 2(2), the “White blood cell decreased, events (patients)” value (grade 1 AE) was 17(14) and the “Abdominal pain, events (patients)” value (grade 2 AE) was 5(5). For the same compound, the “Alanine aminotransferase increased” value (grade 2 AE) was 18(10), the “Anemia, events (patients)” value (grade 2 AE) was 1(1) and the “Anorexia, events (patients)” value (grade 2 AE) was 6(6). The “Arthralgia, events (patients)” value (grade 2 AE) was 1(1), the “Aspartate aminotransferase increased, events (patients)” value (grade 2 AE) was 4(4) and the “Back pain, events (patients)” value (grade 2 AE) was 1(1). The “Blood bilirubin increased, events (patients)” value (grade 2 AE) was 1(1), the “Bone pain, events (patients)” value (grade 2 AE) was 2(2) and the “Confusion, events (patients)” value (grade 2 AE) was 1(1). For the same compound, the “Constipation, events (patients)” value (grade 2 AE) was 2(2), the “Cough, events (patients)” value (grade 2 AE) was 1(1) and the “Creatinine increased, events (patients)” value (grade 2 AE) was 2(2). For the same compound, the “Dehydration, events (patients)” value (grade 2 AE) was 2(2), the “Diarrhea, events (patients)” value (grade 2 AE) was 16(11) and the “Dizziness, events (patients)” value (grade 2 AE) was 2(1). For the same compound, the “Dyspepsia, events (patients)” value (grade 2 AE) was 1(1), the “Dysphasia, events (patients)” value (grade 2 AE) was 1(1) and the “Endocrine disorders - Other, specify, events (patients)” value (grade 2 AE) was 1(1). For the same compound, the “Fatigue, events (patients)” value (grade 2 AE) was 10(10), the “Fever, events (patients)” value (grade 2 AE) was 1(1) and the “Flushing, events (patients)” value (grade 2 AE) was 3(1). For the same compound, the “Gastrointestinal disorders - Other, specify, events (patients)” value (grade 2 AE) was 1(1), the “Headache, events (patients)” value (grade 2 AE) was 10(7) and the “Hemoglobin increased, events (patients)” value (grade 2 AE) was 1(1). The “Hydrocephalus, events (patients)” value (grade 2 AE) was 2(2), the “Hyperglycemia, events (patients)” value (grade 2 AE) was 3(3) and the “Hypernatremia, events (patients)” value (grade 2 AE) was 4(1). The “Hypertension, events (patients)” value (grade 2 AE) was 28(28), the “Hypoalbuminemia, events (patients)” value (grade 2 AE) was 9(7) and the “Hypocalcemia, events (patients)” value (grade 2 AE) was 3(3). For the same compound, the “Hypoglycemia, events (patients)” value (grade 2 AE) was 1(1), the “Hypomagnesemia, events (patients)” value (grade 2 AE) was 1(1) and the “Hypophosphatemia, events (patients)” value (grade 2 AE) was 6(4). For the same compound, the “Hypothyroidism, events (patients)” value (grade 2 AE) was 10(10), the “Hypoxia, events (patients)” value (grade 2 AE) was 1(1) and the “Intracranial hemorrhage, events (patients)” value (grade 2 AE) was 4(4). The “Lipase increased, events (patients)” value (grade 2 AE) was 1(1), the “Lymphocyte count decreased, events (patients)” value (grade 2 AE) was 12(8) and the “Mucositis oral, events (patients)” value (grade 2 AE) was 2(2). The “Myalgia, events (patients)” value (grade 2 AE) was 2(2), the “Nausea, events (patients)” value (grade 2 AE) was 4(4) and the “Nervous system disorders - Other, specify, events (patients)” value (grade 2 AE) was 1(1). The “Neutrophil count decreased, events (patients)” value (grade 2 AE) was 8(5), the “Non-cardiac chest pain, events (patients)” value (grade 2 AE) was 1(1) and the “Pain in extremity, events (patients)” value (grade 2 AE) was 3(3). For the same compound, the “Pain, events (patients)” value (grade 2 AE) was 1(1), the “Palmar-plantar erythrodysesthesia syndrome, events (patients)” value (grade 2 AE) was 10(7) and the “Pericardial effusion, events (patients)” value (grade 2 AE) was 1(1). For the same compound, the “Peripheral motor neuropathy, events (patients)” value (grade 2 AE) was 2(2), the “Platelet count decreased, events (patients)” value (grade 2 AE) was 3(3) and the “Pleural effusion, events (patients)” value (grade 2 AE) was 1(1). For the same compound, the “Proteinuria, events (patients)” value (grade 2 AE) was 15(14), the “Respiratory, thoracic and mediastinal disorders - Other, specify, events (patients)” value (grade 2 AE) was 1(1) and the “Reversible posterior leukoencephalopathy syndrome, events (patients)” value (grade 2 AE) was 1(1). For the same compound, the “Seizure, events (patients)” value (grade 2 AE) was 3(3), the “Skin and subcutaneous tissue disorders - Other, specify, events (patients)” value (grade 2 AE) was 1(1) and the “Skin ulceration, events (patients)” value (grade 2 AE) was 2(2). For the same compound, the “Urinary retention, events (patients)” value (grade 2 AE) was 1(1), the “Vomiting, events (patients)” value (grade 2 AE) was 6(6) and the “Weight loss, events (patients)” value (grade 2 AE) was 2(2). The “White blood cell decreased, events (patients)” value (grade 2 AE) was 5(3), the “Abdominal pain, events (patients)” value (grade 3 AE) was 1(1) and the “Alanine aminotransferase increased” value (grade 3 AE) was 7(6).
